ChEMBL document CHEMBL3272173, “Synthesis and biological activity of peptide antagonists of luliberin (luteinizing hormone-releasing hormone)” (J Med Chem, 1979)
Where “and” joins values, the source holds several entries; their conditions need not be identical. Equal values may be shown once. Blank lines part the entries; values can stand above or below the compound they belong to. Peptide text beside a SMILES is read from it. * marks the point of attachment. Cbz = O=C(OCc1ccccc1)*; NHBn = c1ccc(CN*)cc1; Bn = c1ccc(C*)cc1

Key:
Rattus norvegicus [1] = experiment: Antiovulatory activity in sc dosed CD rat assessed as blockade of ovulation administered as six doses at 1200, 1230, 1300, 1350, 1400 and 1450 hrs during proestrus stage measured during estrus stage by dissecting microscopic analysis; type: functional
Outline: (§1)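 Cycling Charles River CD rats were given six subcutaneous injections of analogue in 0.1 mL propylene glycol on the afternoon of proestrus, and controls received vehicle alone. Rats were killed the next morning (estrus). Ovulating animals were scored and ova in the oviducts were counted under a dissecting microscope.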

Rattus norvegicus [2] = experiment: Antiovulatory activity in CD rat assessed as blockade of ovulation at 3 mg, sc administered as six doses at 1200, 1230, 1300, 1350, 1400 and 1450 hrs during proestrus stage measured during estrus stage by dissecting microscopic analysis; type: functional; outline: as §1
[3] = molecular target: T1, Gonadotropin-releasing hormone receptor (Rattus norvegicus) (UniProt P30969); experiment: In vitro antagonist activity at GNRHR in CD rat anterior pituitary gland assessed as inhibition of LH-RH-stimulated LH release at compound to LH-RH molar ratio of 200 after 4 hrs by radioimmunoassay; conditions: concentration not given here
T1 sequence (whole entry): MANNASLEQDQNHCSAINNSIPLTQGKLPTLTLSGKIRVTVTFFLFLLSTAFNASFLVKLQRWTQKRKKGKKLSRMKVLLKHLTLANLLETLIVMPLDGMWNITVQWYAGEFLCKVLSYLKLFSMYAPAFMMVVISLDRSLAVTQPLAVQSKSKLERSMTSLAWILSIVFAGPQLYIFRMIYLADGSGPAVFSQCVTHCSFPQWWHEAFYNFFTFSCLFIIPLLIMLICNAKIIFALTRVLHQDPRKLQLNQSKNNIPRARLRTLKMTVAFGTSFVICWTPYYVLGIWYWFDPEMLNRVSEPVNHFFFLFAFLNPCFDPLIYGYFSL
Outline: (§2)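 Anterior pituitaries from diestrus CD rats (200-250 g) were dissociated enzymatically (collagenase, hyaluronidase, then Viokase). Cells were cultured 4 days at 1.67 × 10^5 cells/mL in DME with 10% horse serum and 2.5% fetal calf serum, then washed serum-free. Duplicate cultures received LH-RH (2-5 × 10^-10 M) with a single analogue concentration in serum-free DME for 4 h at 37 °C. LH in the medium was measured by RIA and reported as % inhibition of LH-RH-stimulated release.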

[4] = molecular target: T1, Gonadotropin-releasing hormone receptor (Rattus norvegicus); experiment: In vitro antagonist activity at GNRHR in CD rat anterior pituitary gland assessed as ratio of molar concentration of compound to LH-RH for inhibition of LH-RH-stimulated LH release after 4 hrs by radioimmunoassay
Outline: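 Monolayers were cultured 4 days from dissociated anterior pituitary cells of diestrus CD rats. They were exposed in duplicate to LH-RH (2-5 × 10^-10 M) plus multiple analogue concentrations in serum-free DME for 4 h at 37 °C. LH in the medium was measured by radioimmunoassay. The ED50 molar ratio is the analogue:LH-RH molar ratio giving 50% inhibition of LH-RH-stimulated LH release.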

Rattus norvegicus [5] = experiment: Antiovulatory activity in CD rat assessed as blockade of ovulation at 1 mg, sc administered as six doses at 1200, 1230, 1300, 1350, 1400 and 1450 hrs during proestrus stage measured during estrus stage by dissecting microscopic analysis; type: functional; outline: as §1
[6] = molecular target: T1, Gonadotropin-releasing hormone receptor (Rattus norvegicus); experiment: In vitro antagonist activity at GNRHR in CD rat anterior pituitary gland assessed as inhibition of LH-RH-stimulated LH release at compound to LH-RH molar ratio of 100 after 4 hrs by radioimmunoassay; conditions: concentration not given here; outline: as §2
[7] = molecular target: T1, Gonadotropin-releasing hormone receptor (Rattus norvegicus); experiment: In vitro antagonist activity at GNRHR in CD rat anterior pituitary gland assessed as inhibition of LH-RH-stimulated LH release at compound to LH-RH molar ratio of 10000 after 4 hrs by radioimmunoassay; conditions: concentration not given here; outline: as §2
[8] = molecular target: T1, Gonadotropin-releasing hormone receptor (Rattus norvegicus); experiment: In vitro antagonist activity at GNRHR in CD rat anterior pituitary gland assessed as inhibition of LH-RH-stimulated LH release at compound to LH-RH molar ratio of 10 after 4 hrs by radioimmunoassay; conditions: concentration not given here; outline: as §2
[9] = molecular target: T1, Gonadotropin-releasing hormone receptor (Rattus norvegicus); experiment: In vitro antagonist activity at GNRHR in CD rat anterior pituitary gland assessed as inhibition of LH-RH-stimulated LH release at compound to LH-RH molar ratio of 2800 after 4 hrs by radioimmunoassay; conditions: concentration not given here; outline: as §2
[10] = molecular target: T1, Gonadotropin-releasing hormone receptor (Rattus norvegicus); experiment: In vitro antagonist activity at GNRHR in CD rat anterior pituitary gland assessed as inhibition of LH-RH-stimulated LH release at compound to LH-RH molar ratio of 20 after 4 hrs by radioimmunoassay; conditions: concentration not given here; outline: as §2

Compound: CC(C)C[C@H](NC(=O)OCc1ccccc1)C(=O)N[C@@H](Cc1c[nH]c2ccccc12)C(=O)N[C@@H](CO)C(=O)N[C@@H](Cc1ccc(O)cc1)C(=O)N[C@H](CC(N)=O)C(=O)N[C@@H](CC(C)C)C(=O)N[C@@H](CCCNC(=N)N)C(=O)N1CCC[C@H]1C(=O)NCC(N)=O.Cl
ED50 (Rattus norvegicus [1]): >1 mg
ED50 [4]: 134 molar ratio
inhibition (INH) (Rattus norvegicus [5]): 0%
inhibition [6]: 42%

Compound: H-WSYGLRPG-NH2
inhibition [7]: 15%

Compound: COc1ccc(COC(=O)N[C@@H](COCc2ccccc2)C(=O)N[C@@H](Cc2c[nH]c3ccccc23)C(=O)N[C@@H](CO)C(=O)N[C@@H](Cc2ccc(O)cc2)C(=O)N[C@H](Cc2ccccc2)C(=O)N[C@@H](CC(C)C)C(=O)N[C@@H](CCCNC(=N)N)C(=O)N2CCC[C@H]2C(=O)NCC(N)=O)cc1.Cl
ED50 (Rattus norvegicus [1]): >1 mg
ED50 [4]: 1.3 molar ratio
inhibition (INH) (Rattus norvegicus [5]): 40%
inhibition [8]: 100%

Compound: CC(C)C[C@H](NC(=O)CNC(=O)[C@H](Cc1ccc(O)cc1)NC(=O)[C@H](CO)NC(=O)[C@H](Cc1c[nH]c2ccccc12)NC(=O)[C@H](CCC(=O)NCc1ccccc1)NC(=O)OCc1ccccc1)C(=O)N[C@@H](CCCNC(=N)N)C(=O)N1CCC[C@H]1C(=O)NCC(N)=O.Cl (HELM PEPTIDE1{[O=C(OCc1ccccc1)[*:2]].E.W.S.Y.G.L.R.P.G.[am]}|CHEM1{[c1ccc(CN[*:1])cc1]}$PEPTIDE1,CHEM1,2:R3-1:R1$$$V2.0)
ED50 (Rattus norvegicus [1]): >1 mg
ED50 [4]: 360 molar ratio
inhibition (INH) (Rattus norvegicus [5]): 40%
inhibition [6]: 96%

Compound: CC(C)C[C@H](NC(=O)CNC(=O)[C@H](Cc1ccc(O)cc1)NC(=O)[C@H](CO)NC(=O)[C@H](Cc1c[nH]c2ccccc12)NC(=O)[C@H](COCc1ccccc1)NC(=O)OCc1ccccc1)C(=O)N[C@@H](CCCNC(=N)N)C(=O)N1CCC[C@H]1C(=O)NCC(N)=O.Cl (Cbz-S(Bn)WSYGLRPG-NH2)
inhibition [9]: 100%
inhibition (INH) (Rattus norvegicus [2]): 20%
ED50 [4]: 100 molar ratio

Compound: CC(C)C[C@H](NC(=O)CNC(=O)[C@H](Cc1ccc(O)cc1)NC(=O)[C@H](CO)NC(=O)[C@H](Cc1c[nH]c2ccccc12)NC(=O)[C@@H]1CCC(=O)N1)C(=O)N[C@@H](CCCNC(=N)N)C(=O)N1CCC[C@H]1C(=O)NCC(N)=O (HELM PEPTIDE1{[Glp].W.S.Y.G.L.R.P.G.[am]}$$$$V2.0)
inhibition [7]: 60%

Compound: CC(C)C[C@H](NC(=O)CNC(=O)[C@H](Cc1ccc(O)cc1)NC(=O)[C@H](CO)NC(=O)[C@H](Cc1c[nH]c2ccccc12)NC(=O)OCc1ccccc1)C(=O)N[C@@H](CCCNC(=N)N)C(=O)N1CCC[C@H]1C(=O)NCC(N)=O.Cl (HELM PEPTIDE1{[O=C(OCc1ccccc1)[*:2]].W.S.Y.G.L.R.P.G.[am]}$$$$V2.0)
ED50 (Rattus norvegicus [1]): >1 mg
inhibition (INH) (Rattus norvegicus [5]): 20%
inhibition [7]: 68%

Compound: H-HWSYGLRPG-NH2
inhibition [7]: 42%

Compound: CC(C)C[C@H](NC(=O)CNC(=O)[C@H](Cc1ccc(O)cc1)NC(=O)[C@H](CO)NC(=O)[C@H](Cc1c[nH]c2ccccc12)NC(=O)[C@@H]1CCCN1C=O)C(=O)N[C@@H](CCCNC(=N)N)C(=O)N1CCC[C@H]1C(=O)NCC(N)=O (HELM PEPTIDE1{[O=C[*:2]].P.W.S.Y.G.L.R.P.G.[am]}$$$$V2.0)
inhibition [7]: 53%

Compound: CCNC(=O)[C@@H]1CCCN1C(=O)[C@H](CCCNC(=N)N)NC(=O)[C@H](CC(C)C)NC(=O)[C@@H](Cc1c[nH]c2ccccc12)NC(=O)[C@H](Cc1ccc(O)cc1)NC(=O)[C@H](CO)NC(=O)[C@H](Cc1c[nH]c2ccccc12)NC(=O)[C@H](CCC(N)=O)NC(=O)OCc1ccccc1.Cl
ED50 (Rattus norvegicus [1]): >1 mg
ED50 [4]: 3.9 molar ratio
inhibition (INH) (Rattus norvegicus [5]): 20%
inhibition [6]: 100%

Further lines, with some results ahead:

inhibition [3]: 74%
Compound: CC(=O)O.CCNC(=O)[C@@H]1CCCN1C(=O)[C@H](CCCNC(=N)N)NC(=O)[C@H](CC(C)C)NC(=O)[C@H]1CCCN1C(=O)[C@H](Cc1ccc(O)cc1)NC(=O)[C@H](CO)NC(=O)[C@H](Cc1c[nH]c2ccccc12)NC(=O)[C@H](CCC(N)=O)NC(=O)OCc1ccccc1
ED50 (Rattus norvegicus [1]): 1 mg
inhibition (INH) (Rattus norvegicus [2]): 100%

inhibition [7]: 58%
Compound: CC(C)C[C@H](NC(=O)CNC(=O)[C@H](Cc1ccc(O)cc1)NC(=O)[C@H](CO)NC(=O)[C@H](Cc1c[nH]c2ccccc12)NC(=O)[C@H](Cc1cnc[nH]1)NC(=O)OCc1ccccc1)C(=O)N[C@@H](CCCNC(=N)N)C(=O)N1CCC[C@H]1C(=O)NCC(N)=O (HELM PEPTIDE1{[O=C(OCc1ccccc1)[*:2]].H.W.S.Y.G.L.R.P.G.[am]}$$$$V2.0)

inhibition [3]: 85%
Compound: CCNC(=O)[C@@H]1CCCN1C(=O)[C@H](CCCNC(=N)N)NC(=O)[C@H](CC(C)C)NC(=O)[C@@H](CCSC)NC(=O)[C@H](Cc1ccc(O)cc1)NC(=O)[C@H](CO)NC(=O)[C@H](Cc1c[nH]c2ccccc12)NC(=O)[C@H](CCC(N)=O)NC(=O)OCc1ccccc1.Cl
ED50 (Rattus norvegicus [1]): 3 mg
inhibition (INH) (Rattus norvegicus [2]): 60%

inhibition [9]: 86%
ED50 [4]: 20 molar ratio
Compound: CCNC(=O)[C@@H]1CCCN1C(=O)[C@H](CCCNC(=N)N)NC(=O)[C@H](CC(C)C)NC(=O)[C@@H](CCCNC(=N)N)NC(=O)[C@H](Cc1ccc(O)cc1)NC(=O)[C@H](CO)NC(=O)[C@H](Cc1c[nH]c2ccccc12)NC(=O)[C@H](CCC(N)=O)NC(=O)OCc1ccccc1.Cl
ED50 (Rattus norvegicus [1]): >1 mg
inhibition (INH) (Rattus norvegicus [5]): 0%

ED50 [4]: 1.5 molar ratio
inhibition [8]: 90%
Compound: CC(C)C[C@H](NC(=O)[C@@H](Cc1ccccc1)NC(=O)[C@H](Cc1ccc(O)cc1)NC(=O)[C@H](CO)NC(=O)[C@H](Cc1c[nH]c2ccccc12)NC(=O)[C@H](COCc1ccccc1)NC(=O)OCc1ccccc1)C(=O)N[C@@H](CCCNC(=N)N)C(=O)N1CCC[C@H]1C(=O)NCC(N)=O.Cl
ED50 (Rattus norvegicus [1]): >3 mg
inhibition (INH) (Rattus norvegicus [2]): 40%

inhibition [10]: 71%
ED50 [4]: 2.7 molar ratio and 1.3 molar ratio
inhibition [8]: 62%
Compound: CC(=O)O.CCNC(=O)[C@@H]1CCCN1C(=O)[C@H](CCCNC(=N)N)NC(=O)[C@H](CC(C)C)NC(=O)[C@@H](Cc1ccccc1)NC(=O)[C@H](Cc1ccc(O)cc1)NC(=O)[C@H](CO)NC(=O)[C@H](Cc1c[nH]c2ccccc12)NC(=O)[C@H](CCC(=O)NCc1ccccc1)NC(=O)OCc1ccccc1
ED50 (Rattus norvegicus [1]): >1 mg
inhibition (INH) (Rattus norvegicus [5]): 0%

ED50 [4]: 350 molar ratio
inhibition [6]: 88%
Compound: CCNC(=O)[C@@H]1CCCN1C(=O)[C@H](CCCNC(=N)N)NC(=O)[C@H](CC(C)C)NC(=O)CNC(=O)[C@H](Cc1ccc(O)cc1)NC(=O)[C@H](CO)NC(=O)[C@H](Cc1c[nH]c2ccccc12)NC(=O)[C@H](CCC(=O)NCc1ccccc1)NC(=O)OCc1ccccc1.Cl (Cbz-E(NHBn)WSYGLRP-NHEt)
ED50 (Rattus norvegicus [1]): >1 mg
inhibition (INH) (Rattus norvegicus [5]): 20%
